From ChEMBL document CHEMBL1138361, “4-acyl-1-(4-aminoalkoxyphenyl)-2-ketopiperazines as a novel class of non-brain-penetrant histamine H3 receptor antagonists” (J Med Chem, 2007)
One block for each compound: values may come before it.

How the values were obtained:
[1] = Partition coefficient, log D at pH 7.4; assay type: physicochemical; conditions: octanol/water
Procedure, shortened: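 Compound in phosphate buffer was shaken with buffer-saturated octanol (3 × 50 inversions). Phases were separated by centrifugation at 300g for 15 min. Both phases were quantified by HPLC, and log D was calculated from peak areas normalized to injection volume.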

[2] = Half life in CD Sprague-Dawley rat at 1.0 mg/kg, iv; assay type: ADME, organism-based; design: dose 1 mg/kg, route intravenous; conditions: in vivo
Procedure, shortened: (§1)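 Single iv and oral doses given to male CD Sprague-Dawley rats (1 mg/kg iv, 3 mg/kg po) and male Beagle dogs (1 mg/kg iv, 2 mg/kg po). Vehicle was a DMSO-PEG 200-water (5:45:50) solution. Serial and terminal blood samples were taken at time points up to 7, 12 or 24 h postdose.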

[3] = Oral bioavailability in CD Sprague-Dawley rat at 3.0 mg/kg, po; assay type: ADME, organism-based; conditions: in vivo; procedure, shortened: as §1
[4] = Clearance in CD Sprague-Dawley rat at 1.0 mg/kg, iv; assay type: ADME, organism-based; design: dose 1 mg/kg, route intravenous; conditions: in vivo; procedure, shortened: as §1
[5] = AUC in CD Sprague-Dawley rat at 1.0 mg/kg, iv; assay type: ADME, organism-based; design: dose 1 mg/kg, route intravenous; conditions: plasma; procedure, shortened: as §1
[6] = Tmax in CD Sprague-Dawley rat at 3.0 mg/kg, po; assay type: ADME, organism-based; design: dose 3 mg/kg, route oral; conditions: in vivo; procedure, shortened: as §1
[7] = Cmax in CD Sprague-Dawley rat at 1.0 mg/kg, iv; assay type: ADME, organism-based; design: dose 1 mg/kg, route intravenous; conditions: in vivo; procedure, shortened: as §1
[8] = AUC in CD Sprague-Dawley rat at 3.0 mg/kg, po; assay type: ADME, organism-based; design: dose 3 mg/kg, route oral; conditions: plasma; procedure, shortened: as §1
[9] = Tmax in CD Sprague-Dawley rat at 1.0 mg/kg, iv; assay type: ADME, organism-based; design: dose 1 mg/kg, route intravenous; conditions: in vivo; procedure, shortened: as §1
[10] = Cmax in CD Sprague-Dawley rat at 3.0 mg/kg, po; assay type: ADME, organism-based; design: dose 3 mg/kg, route oral; conditions: in vivo; procedure, shortened: as §1
[11] = Volume of distribution in CD Sprague-Dawley rat at 1.0 mg/kg, iv; assay type: ADME, organism-based; design: dose 1 mg/kg, route intravenous; conditions: in vivo; procedure, shortened: as §1
[12] = Tmax in Beagle dog at 1.0 mg/kg, iv; assay type: ADME, organism-based, Canis lupus familiaris; design: dose 1 mg/kg, route intravenous; conditions: in vivo; procedure, shortened: as §1
[13] = Tmax in Beagle dog at 2.0 mg/kg, po; assay type: ADME, organism-based, Canis lupus familiaris; design: dose 2 mg/kg, route oral; conditions: in vivo; procedure, shortened: as §1
[14] = AUC in Beagle dog at 2.0 mg/kg, po; assay type: ADME, organism-based, Canis lupus familiaris; design: dose 2 mg/kg, route oral; conditions: plasma; procedure, shortened: as §1
[15] = Volume of distribution in Beagle dog at 1.0 mg/kg, iv; assay type: ADME, organism-based, Canis lupus familiaris; design: dose 1 mg/kg, route intravenous; conditions: in vivo; procedure, shortened: as §1
[16] = Oral bioavailability in Beagle dog at 2.0 mg/kg, po; assay type: ADME, organism-based, Canis lupus familiaris; conditions: in vivo; procedure, shortened: as §1
[17] = Half life in Beagle dog at 1.0 mg/kg, iv; assay type: ADME, organism-based, Canis lupus familiaris; design: dose 1 mg/kg, route intravenous; conditions: in vivo; procedure, shortened: as §1
[18] = Ratio of drug level in brain to blood in CD Sprague-Dawley rat at 1 mg/kg, iv after 5 mins; assay type: ADME, organism-based; design: dose 1 mg/kg, route intravenous; conditions: brain and blood
Procedure, shortened: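 Male CD Sprague-Dawley rats were dosed iv in DMSO-PEG 200-water (5:45:50). Blood and brain were collected 5 min postdose under terminal isoflurane anesthesia. Blood was protein-precipitated; brain was homogenized and extracted. Parent drug was quantified by LCMS/MS.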

[19] = Cmax in Beagle dog at 2.0 mg/kg, po; assay type: ADME, organism-based, Canis lupus familiaris; design: dose 2 mg/kg, route oral; conditions: in vivo; procedure, shortened: as §1
[20] = Clearance in Beagle dog at 1.0 mg/kg, iv; assay type: ADME, organism-based, Canis lupus familiaris; design: dose 1 mg/kg, route intravenous; conditions: in vivo; procedure, shortened: as §1
[21] = Cmax in Beagle dog at 1.0 mg/kg, iv; assay type: ADME, organism-based, Canis lupus familiaris; design: dose 1 mg/kg, route intravenous; conditions: in vivo; procedure, shortened: as §1
[22] = AUC in Beagle dog at 1.0 mg/kg, iv; assay type: ADME, organism-based, Canis lupus familiaris; design: dose 1 mg/kg, route intravenous; conditions: plasma; procedure, shortened: as §1

logD [1]: -0.64
Structure (SMILES): CC(C)N1CCC(Oc2ccc(N3CCN(C(=O)c4ccc(C#N)cc4)CC3=O)cc2)CC1

logD [1]: -1.6
Structure (SMILES): O=C(c1ccncc1)N1CCN(c2ccc(OCCCN3CCCCC3)cc2)C(=O)C1

logD [1]: -1.1
Structure (SMILES): O=C(c1cnn2cccnc12)N1CCN(c2ccc(OCCCN3CCCCC3)cc2)C(=O)C1

logD [1]: -0.47
Structure (SMILES): O=C(c1ccc(F)cc1)N1CCN(c2ccc(OCCCN3CCCCCC3)cc2)C(=O)C1

logD [1]: 0.24
Structure (SMILES): O=C(c1cc(F)cc(F)c1)N1CCN(c2ccc(OCCCN3CCCCCC3)cc2)C(=O)C1

logD [1]: 0.15
Structure (SMILES): O=C(c1ccc(F)cc1F)N1CCN(c2ccc(OCCCN3CCCCCC3)cc2)C(=O)C1

half-life [2]: 1.8 h
bioavailability [3]: 7%
clearance [4]: 13 mL/min/kg
AUC [5]: 1190 ng·h/mL
Tmax [6]: 7 h
Cmax [7]: 729 ng/mL
logD [1]: -0.59
AUC [8]: 441 ng·h/mL
Tmax [9]: 4.8 min
Cmax [10]: 52 ng/mL
Vd [11]: 2.1 L/kg
Structure (SMILES): C[C@@H]1CCCN1CCCOc1ccc(N2CCN(C(=O)c3ccc(C#N)cc3)CC2=O)cc1.O=CO

logD [1]: -0.02
Structure (SMILES): C[C@@H]1CCCN1CCCOc1ccc(N2CCN(C(=O)c3cc(F)cc(F)c3)CC2=O)cc1

half-life [2]: 1.4 h
Tmax [12]: 4.8 min
Tmax [13]: 1 h
AUC [14]: 1540 ng·h/mL
Vd [15]: 2.3 L/kg
clearance [4]: 27 mL/min/kg
AUC [5]: 601 ng·h/mL
bioavailability [16]: 69%
half-life [17]: 2.3 h
Tmax [6]: 1 h
Kp at 5 min [18]: 0.2
Cmax [19]: 294 ng/mL
Cmax [7]: 350 ng/mL
clearance [20]: 15 mL/min/kg
logD [1]: 0.38
AUC [8]: 1150 ng·h/mL
Tmax [9]: 4.8 min
Cmax [10]: 149 ng/mL
Cmax [21]: 419 ng/mL
AUC [22]: 1100 ng·h/mL
Vd [11]: 2.2 L/kg
Structure (SMILES): N#Cc1ccc(C(=O)N2CCN(c3ccc(OC4CCN(C5CCC5)CC4)cc3)C(=O)C2)cc1.O=CO

logD [1]: 0.99
Structure (SMILES): O=C(c1cc(F)cc(F)c1)N1CCN(c2ccc(OC3CCN(C4CCC4)CC3)cc2)C(=O)C1

Structure (SMILES): C[C@@H]1CCCN1CCCOc1ccc(N2CCN(C(=O)c3ccc(F)cc3F)CC2=O)cc1.O=CO
half-life [2]: 1.1 h
Tmax [12]: 4.8 min
Tmax [13]: 4 h
AUC [14]: 4800 ng·h/mL
Vd [15]: 2.3 L/kg
bioavailability [3]: 48%
clearance [4]: 31 mL/min/kg
AUC [5]: 682 ng·h/mL
bioavailability [16]: 100%
half-life [17]: 4.3 h
Tmax [6]: 4 h
Kp at 5 min [18]: 0.2
Cmax [19]: 734 ng/mL
Cmax [7]: 291 ng/mL
clearance [20]: 6.5 mL/min/kg
logD [1]: -0.08
AUC [8]: 753 ng·h/mL
Tmax [9]: 4.8 min
Cmax [10]: 109 ng/mL
Cmax [21]: 414 ng/mL
AUC [22]: 2160 ng·h/mL
Vd [11]: 2 L/kg

logD [1]: -0.18
Structure (SMILES): C[C@H]1CCCN1CCCOc1ccc(N2CCN(C(=O)c3ccc(F)cc3)CC2=O)cc1

logD [1]: 0.95
Structure (SMILES): O=C(c1ccc(F)cc1F)N1CCN(c2ccc(OC3CCN(C4CCC4)CC3)cc2)C(=O)C1

logD [1]: -0.6
Structure (SMILES): C[C@H]1CCCN1CCCOc1ccc(N2CCN(C(=O)c3ccc(C#N)cc3)CC2=O)cc1

logD [1]: -0.13
Structure (SMILES): C[C@H]1CCCN1CCCOc1ccc(N2CCN(C(=O)c3ccc(F)cc3F)CC2=O)cc1

logD [1]: 1.52
Structure (SMILES): O=C(c1ccc(Cl)cc1)N1CCN(c2ccc(OC3CCN(C4CCCC4)CC3)cc2)C(=O)C1

logD [1]: 0.88
Structure (SMILES): O=C(c1ccc(F)cc1)N1CCN(c2ccc(OC3CCN(C4CCCC4)CC3)cc2)C(=O)C1

logD [1]: 0.37
Structure (SMILES): N#Cc1ccc(C(=O)N2CCN(c3ccc(OC4CCN(C5CCCC5)CC4)cc3)C(=O)C2)cc1

Vd [15]: 2.9 L/kg
half-life [17]: 4.3 h
clearance [20]: 9 mL/min/kg
Log D [1]: 0.11
Structure (SMILES): O=C(c1ccc(F)cc1)N1CCN(c2ccc(OCCCN3CCCCC3)cc2)C(=O)C1

logD [1]: -1.07
Structure (SMILES): N#Cc1ccc(C(=O)N2CCN(c3ccc(OCCCN4CCCC4)cc3)C(=O)C2)cc1

logD [1]: -0.46
Structure (SMILES): CS(=O)(=O)c1ccc(C(=O)N2CCN(c3ccc(OC4CCN(C5CCCC5)CC4)cc3)C(=O)C2)cc1

half-life [2]: 1.5 h
Tmax [12]: 4.8 min
Tmax [13]: 0.75 h
AUC [14]: 3090 ng·h/mL
bioavailability [3]: 61%
clearance [4]: 37 mL/min/kg
AUC [5]: 437 ng·h/mL
bioavailability [16]: 86%
Tmax [6]: 3 h
Kp at 5 min [18]: 0.3
Cmax [19]: 400 ng/mL
Cmax [7]: 300 ng/mL
logD [1]: 0.12
AUC [8]: 805 ng·h/mL
Tmax [9]: 4.8 min
Cmax [10]: 155 ng/mL
Cmax [21]: 530 ng/mL
AUC [22]: 1570 ng·h/mL
Vd [11]: 2.4 L/kg
Structure (SMILES): O=C(c1ccc(F)cc1)N1CCN(c2ccc(OCCCN3CCCCC3)cc2)C(=O)C1.O=CO

logD [1]: -1.19
Structure (SMILES): CS(=O)(=O)c1ccc(C(=O)N2CCN(c3ccc(OCCCN4CCCCC4)cc3)C(=O)C2)cc1

logD [1]: -0.45
Structure (SMILES): O=C(c1ccc(F)cc1F)N1CCN(c2ccc(OCCCN3CCCC3)cc2)C(=O)C1
